Assay results reported in ChEMBL document CHEMBL4364301 (Eur J Med Chem, 2019).
The source made the active and inactive calls. The calls are words filed in the database; no cut-off is given here.

What was measured:
MCF7 [1] = assay: Antiproliferative activity against human MCF7 cells assessed as T/C value at 1 x 10^2 uM incubated for 96 hrs by propidium iodide based 2D monolayer assay; type: functional
MCF7 [2] = assay: Antiproliferative activity against human MCF7 cells assessed as T/C value at 1 uM incubated for 96 hrs by propidium iodide based 2D monolayer assay; type: functional
MCF7 [3] = assay: Antiproliferative activity against human MCF7 cells assessed as T/C value at 1 x 10^1 uM incubated for 96 hrs by propidium iodide based 2D monolayer assay; type: functional
MCF7 [4] = assay: Antiproliferative activity against human MCF7 cells assessed as T/C value at 3.2 x 10^-3 uM incubated for 96 hrs by propidium iodide based 2D monolayer assay; type: functional
MCF7 [5] = assay: Antiproliferative activity against human MCF7 cells assessed as T/C value at 3.2 x 10^1 uM incubated for 96 hrs by propidium iodide based 2D monolayer assay; type: functional
MCF7 [6] = assay: Antiproliferative activity against human MCF7 cells assessed as reduction in cell growth incubated for 96 hrs by propidium iodide based 2D monolayer assay; type: functional; details: MCF7, 96 h
Androgen receptor = biological target: T1, Androgen receptor (Rattus norvegicus, UniProt P15207); assay: Antagonist activity at GAL4-DBD fused rat androgen receptor expressed in UAS-bla 293 cells assessed as reduction in R1881-induced activation incubated for 16 hrs followed by fluorescence substrate addition and measured after 2 hrs by beta lactamase reporter gene assay; type: cell-based
T1 sequence (P15207 whole entry): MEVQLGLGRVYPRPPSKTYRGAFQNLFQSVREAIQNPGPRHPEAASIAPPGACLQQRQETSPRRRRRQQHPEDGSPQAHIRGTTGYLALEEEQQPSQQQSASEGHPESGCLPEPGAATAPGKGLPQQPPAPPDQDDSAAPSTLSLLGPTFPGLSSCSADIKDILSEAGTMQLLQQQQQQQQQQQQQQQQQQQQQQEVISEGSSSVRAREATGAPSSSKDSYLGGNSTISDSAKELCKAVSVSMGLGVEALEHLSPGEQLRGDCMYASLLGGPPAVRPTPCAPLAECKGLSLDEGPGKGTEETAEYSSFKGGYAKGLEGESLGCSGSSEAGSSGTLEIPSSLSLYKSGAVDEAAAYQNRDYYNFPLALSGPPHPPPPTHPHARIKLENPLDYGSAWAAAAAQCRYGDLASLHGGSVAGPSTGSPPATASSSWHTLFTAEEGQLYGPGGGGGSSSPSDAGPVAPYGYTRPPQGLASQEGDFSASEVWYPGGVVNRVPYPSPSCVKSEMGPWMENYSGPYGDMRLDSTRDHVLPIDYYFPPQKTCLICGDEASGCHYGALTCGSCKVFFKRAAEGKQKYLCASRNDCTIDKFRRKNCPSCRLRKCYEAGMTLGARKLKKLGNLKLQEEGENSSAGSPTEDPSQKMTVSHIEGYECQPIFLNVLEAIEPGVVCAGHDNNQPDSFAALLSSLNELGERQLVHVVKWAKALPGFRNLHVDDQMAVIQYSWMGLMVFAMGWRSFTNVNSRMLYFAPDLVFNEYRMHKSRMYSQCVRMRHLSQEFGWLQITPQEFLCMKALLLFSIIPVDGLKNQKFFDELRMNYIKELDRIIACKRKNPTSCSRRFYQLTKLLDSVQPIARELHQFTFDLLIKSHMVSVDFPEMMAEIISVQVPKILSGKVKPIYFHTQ

[7] = Toxicity in NMRI mouse xenografted with human 22Rv1 cells assessed as survival rate at 100 mg/kg, ip administered for 16 days and measured on day 40; type: organism-based; details: in vivo
How it was run: (§1)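 Male NMRI nu/nu 22Rv1-xenograft mice were dosed i.p. at 100 mg/kg/day for 16–18 daily doses in 10% EtOH, 10% Cremophor EL, 5% dextrose vehicle. Body weight was recorded to assess tolerance, and adjusted survival and group median body weight loss were reported.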

[8] = Toxicity in NMRI mouse xenografted with human 22Rv1 cells assessed as body weight loss at 100 mg/kg, ip administered for 16 days and measured on day 40; type: organism-based; details: in vivo, 384 h; how it was run: as §1
CWR22R [9] = assay: Antitumor activity against human 22Rv1 cells xenografted in NMRI mouse assessed as reduction of tumor volume at 100 mg/kg, ip administered for 16 days and measured on day 10; type: functional, organism-based
How it was run: (§2)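 Male NMRI nu/nu mice carried hind-flank 22Rv1 implants and were randomised at 80–200 mm³ tumour volume. Compound was given i.p. at 100 mg/kg/day as 16–18 daily doses in 10% EtOH, 10% Cremophor EL, 5% dextrose; vehicle controls were treated likewise. Tumours were measured by two-dimensional caliper twice weekly and reported as relative tumour volume. T/C was taken from group medians; doubling and quadrupling times were derived from tumour volume.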

[10] = Toxicity in ip dosed NMRI nu/nu mouse assessed as maximum tolerated dose; type: organism-based; details: in vivo
CWR22R [11] = assay: Antitumor activity against human 22Rv1 cells xenografted in NMRI mouse assessed as tumor volume doubling time at 100 mg/kg, ip administered for 16 days (reference value: 2.7 day); type: functional; how it was run: as §2
CWR22R [12] = assay: Antitumor activity against human 22Rv1 cells xenografted in NMRI mouse assessed as reduction of tumor volume at 100 mg/kg, ip administered for 16 days and measured on day 20; type: functional, organism-based; how it was run: as §2
CWR22R [13] = assay: Antitumor activity against human 22Rv1 cells xenografted in NMRI mouse assessed as tumor volume quadrupling time at 100 mg/kg, ip administered for 16 days (reference value: 6.2 day); type: functional; how it was run: as §2
CWR22R [14] = assay: Antitumor activity against human 22Rv1 cells xenografted in NMRI mouse assessed as inhibition of tumor growth by measuring T/C value at 100 mg/kg, ip administered for 16 days and measured on day 14; type: functional; how it was run: as §2

## CC(O)(CSc1cc(C(F)(F)F)cc(C(F)(F)F)c1)C(=O)Nc1cccc(C(F)(F)C(F)(F)F)c1 (racemic)
MCF7 [1]
  T/C: 5%
MCF7 [2]
  T/C: 119%
MCF7 [3]
  T/C: 36%
MCF7 [4]
  T/C: 86%
MCF7 [5]
  T/C: 10%
MCF7 [6]
  IC50: 8.52 µM
  IC70: 10.8 µM

## CC(O)(COc1ccc(C(F)(F)C(F)(F)F)cc1)C(=O)Nc1cc(C(F)(F)F)cc(C(F)(F)F)c1 (racemic)
MCF7 [1]
  T/C: 3%
MCF7 [2]
  T/C: 115%
MCF7 [3]
  T/C: 26%
MCF7 [4]
  T/C: 103%
MCF7 [5]
  T/C: 3%
MCF7 [6]
  IC50: 4.01 µM
  IC70: 6.15 µM

## CC(O)(COc1cccc(S(F)(F)(F)(F)F)c1)C(=O)Nc1ccc([N+](=O)[O-])c(C(F)(F)F)c1 (racemic)
Androgen receptor
  IC50: 0.54 µM

## CC(O)(COc1ccc(S(F)(F)(F)(F)F)cc1)C(=O)Nc1cc(C(F)(F)F)cc(C(F)(F)F)c1 (racemic)
[7]
  survival at 384 h: 100%
[8]
  Activity: Non-Toxic
CWR22R [9]
  Activity: Active
[10]
  MTD: 100 mg/kg
CWR22R [11]
  Time: 6.7 days
CWR22R [12]
  Activity: Active
CWR22R [13]
  Time: 14.3 days
CWR22R [14]
  T/C: 43.9%

## CC(O)(COc1ccccc1C(F)(F)F)C(=O)Nc1ccc(S(F)(F)(F)(F)F)cc1 (racemic)
Androgen receptor
  IC50: 1.81 µM
